# In ChEMBL document CHEMBL1255233, “The P-113 fragment of histatin 5 requires a specific peptide sequence for intracellular translocation in Candida albicans, which is independent of cell wall binding” (Antimicrob Agents Chemother, 2008):
# The source made the active and inactive calls. The rule behind the calls is not given here.
# Experiments:
# [1] = Drug uptake in Candida albicans CAF4-2 having ssa2delta mutation cytoplasmic extract assessed per 10^7 cells at 31.5 uM upto 30 mins by SDS-PAGE in presence of 10 mM NaPB; format: ADME, Cytoplasm; settings: 0.5 h
# Outline: (§1)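 Cells in 10 mM NaPB with biotin-labeled peptide (31.5–32 µM) at 37°C for 5–90 min. After β-ME cell-wall extraction, cells bead-lysed at 4°C in NaPB with protease inhibitors; cytosol from 13,000 rpm spin. Cytosolic protein (10 µg/lane) on Tricine SDS-PAGE, streptavidin-HRP blot, quantitated against peptide standards.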
# [2] = Drug uptake in Candida albicans CAF4-2 cytoplasmic extract assessed per 10^7 cells at 31.5 uM after 90 mins by SDS-PAGE in presence of 10 mM NaPB; format: ADME, Cytoplasm; settings: 1.5 h
# Outline: (§2)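 Wild-type or ssa2 cells were incubated with biotin-labeled peptide (31.5 µM) in 10 mM NaPB at 37°C for 5–90 min. Cell wall was extracted with 1% β-ME in ammonium carbonate (pH 8.0), 30 min at 37°C. Cytosol was obtained by glass-bead lysis with protease inhibitors. Extracts (10 µg/lane) were run on 16% Tricine SDS-PAGE, blotted, and detected with streptavidin-HRP. Amounts were quantified against peptide standards (0.06125–0.5 µg) and expressed per 10^7 cells.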
# [3] = Drug uptake in Candida albicans CAF4-2 cell wall extract at 31.5 uM within 5 mins by SDS-PAGE in presence of 10 mM NaPB; format: ADME, cell-based; settings: caf4-2, 5 min; outline: as §2
# Candida albicans [4] = assay: Drug uptake in Candida albicans CAF4-2 assessed as reduction of free drug in cell supernatant at 31.5 uM after 15 mins by slot blot assay; format: ADME, organism-based; settings: in vivo, 0.25 h
# Outline: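 Early-log cells (1 x 10^8) were washed and suspended in 10 mM NaPB with biotin-labeled peptide (31.5 µM) for 5–90 min with shaking. After centrifugation at 4°C, supernatants were applied to PVDF by slot blot. The membrane was blocked in 3% milk/TBST, probed with streptavidin-HRP (1:1,000), and developed for remaining free peptide.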
# [5] = Drug uptake in Candida albicans CAF4-2 beta-ME extracted cell wall protein assessed per 10^7 cells at 31.5 uM within 15 mins by SDS-PAGE in presence of 10 mM NaPB; format: ADME, cell-based; settings: 0.25 h
# Outline: (§3)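 Early-log cells (1 x 10^8) washed and suspended in 10 mM NaPB with 31.5 µM biotin-labeled peptide at 37°C with shaking, sampled at timepoints to 90 min. Cell wall released with 1% β-ME in ammonium carbonate pH 8.0, 30 min, 37°C. Extract run on 16% Tricine SDS-PAGE (10 µg/lane), blotted, detected with streptavidin-HRP, quantitated against peptide standards.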
# [6] = Drug uptake in Candida albicans CAF4-2 cytoplasmic extract assessed per 10^7 cells at 31.5 uM within 15 mins by SDS-PAGE in presence of 10 mM NaPB; format: ADME, Cytoplasm; settings: 0.25 h; outline: as §2
# [7] = Drug uptake in Candida albicans CAF4-2 cytoplasm at 31.5 uM within 5 mins by SDS-PAGE in presence of 10 mM NaPB; format: ADME; outline: as §1
# Candida albicans [8] = assay: Drug uptake in Candida albicans CAF4-2 having ssa2delta mutation assessed as reduction of free drug in cell supernatant at 31.5 uM after 30 mins by slot blot assay; format: ADME, organism-based; settings: in vivo, 0.5 h
# Outline: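 Supernatant depletion: wt and ssa2 cells (1 x 10^8 in 1 ml 10 mM NaPB) incubated with 31.5 µM biotin-labeled peptide for 5–90 min with shaking. Cells pelleted at 4°C; 50 µl of supernatant slot-blotted onto PVDF, blocked with milk, probed with streptavidin-HRP. Buffer-only cells used as control.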
# [9] = Drug uptake in Candida albicans CAF4-2 beta-ME extracted cell wall protein assessed per 10^7 cells at 31.5 uM within 5 mins by SDS-PAGE in presence of 10 mM NaPB; format: ADME, cell-based; outline: as §3
# Candida albicans [10] = assay: Candidacidal activity against Candida albicans CAF4-2 having ssa1delta mutation after 3 hrs by radial diffusion assay; format: functional, organism-based
# Outline: (§4)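 Radial diffusion: C. albicans cells incorporated into underlay gels; peptides loaded into wells punched in the gel and incubated overnight. Clear-zone diameters (no growth) converted to cell death and plotted against peptide concentration. Means and SD of three independent experiments.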
# [11] = biological target: Heat shock protein SSA2 (Candida albicans (strain SC5314 / ATCC MYA-2876) (Yeast)) (UniProt P46587); assay: Binding affinity to Candida albicans AKRLIGRKFDDHE region of Ssa2 at 2 uM by chemiluminescence assay
# Outline: (§5)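 Overlapping Ssa2p peptides spotted on cellulose-β-alanine membranes; methanol rinse, TBS (pH 8.0) washes, 2 h blocking in albumin/biotin-free buffer at room temperature. Biotin-labeled peptide (2 µM) in blocking buffer, 3 h at room temperature, washed; streptavidin-HRP (1:20,000) 1 h; chemiluminescent detection and imaging. Repeatability confirmed by reprobing after regeneration (30 min, 50°C).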
# Candida albicans [12] = assay: Candidacidal activity against Candida albicans CAF4-2 having ssa1delta mutation assessed as cell death at 31.5 uM treated for 1 hr measured after 48 hrs by microdilution plate assay; format: functional
# [13] = biological target: Heat shock protein SSA2 (Candida albicans (strain SC5314 / ATCC MYA-2876) (Yeast)) (UniProt P46587); assay: Binding affinity to Candida albicans KRKNKKDISTNQR region of Ssa2 at 2 uM by chemiluminescence assay; outline: as §5
# Candida albicans [14] = assay: Candidacidal activity against wild type Candida albicans CAF4-2 assessed as cell death at 31.5 uM treated for 1 hr measured after 48 hrs by microdilution plate assay; format: functional
# Candida albicans [15] = assay: Candidacidal activity against Candida albicans CAF4-2 having ssa2delta mutation assessed as cell death below 31.5 uM treated for 1 hr measured after 48 hrs by microdilution plate assay; format: functional, organism-based
# Candida albicans [16] = assay: Candidacidal activity against wild type Candida albicans CAF4-2 after 3 hrs by radial diffusion assay; format: functional, organism-based
# Outline: (§6)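 C. albicans cells grown in YNB were set into underlay gels. Peptides were loaded into punched wells and incubated overnight. Clear-zone diameters (10 units = 1 mm) were plotted against peptide concentration and converted to cell death. Incubation was in 10 mM or 100 mM NaPB. Means and SD from three independent experiments.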
# Candida albicans [17] = assay: Candidacidal activity against wild type Candida albicans CAF4-2 after 3 hrs by radial diffusion assay in presence of 10 mM NaPB; format: functional, organism-based; outline: as §6
# Candida albicans [18] = assay: Candidacidal activity against wild type Candida albicans CAF4-2 after 3 hrs by radial diffusion assay in presence of 100 mM NaPB; format: functional, organism-based; outline: as §6
# Candida albicans [19] = assay: Candidacidal activity against Candida albicans CAF4-2 having ssa2delta mutation assessed as cell death at 31.5 uM treated for 1 hr measured after 48 hrs by microdilution plate assay; format: functional
# Candida albicans [20] = assay: Candidacidal activity against Candida albicans CAF4-2 having ssa1delta mutation assessed as cell death below 31.5 uM treated for 1 hr measured after 48 hrs by microdilution plate assay; format: functional, organism-based
# Candida albicans [21] = assay: Candidacidal activity against Candida albicans CAF4-2 having ssa2delta mutation after 3 hrs by radial diffusion assay; format: functional, organism-based; outline: as §4
# Candida albicans [22] = assay: Candidacidal activity against wild type Candida albicans CAF4-2 at >62 uM after 3 hrs by radial diffusion assay in presence of 100 mM NaPB; format: functional, organism-based; outline: as §6
# Candida albicans [23] = assay: Candidacidal activity against wild type Candida albicans CAF4-2 assessed as cell death below 31.5 uM treated for 1 hr measured after 48 hrs by microdilution plate assay; format: functional, organism-based
# Outline: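 Candidacidal microdilution assay: 1 x 10^6 cells exposed to peptide for 1 h, diluted to quench, plated on YNB agar. Loss of viability = [1 − (colonies treated/colonies control)] x 100. Means and SD from three independent experiments.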
# Candida albicans [24] = assay: Candidacidal activity against wild type Candida albicans CAF4-2 at >62 uM after 3 hrs by radial diffusion assay; format: functional, organism-based; outline: as §6
# Sequence of Heat shock protein SSA2 (Candida albicans (strain SC5314 / ATCC MYA-2876) (Yeast)) (P46587 whole entry): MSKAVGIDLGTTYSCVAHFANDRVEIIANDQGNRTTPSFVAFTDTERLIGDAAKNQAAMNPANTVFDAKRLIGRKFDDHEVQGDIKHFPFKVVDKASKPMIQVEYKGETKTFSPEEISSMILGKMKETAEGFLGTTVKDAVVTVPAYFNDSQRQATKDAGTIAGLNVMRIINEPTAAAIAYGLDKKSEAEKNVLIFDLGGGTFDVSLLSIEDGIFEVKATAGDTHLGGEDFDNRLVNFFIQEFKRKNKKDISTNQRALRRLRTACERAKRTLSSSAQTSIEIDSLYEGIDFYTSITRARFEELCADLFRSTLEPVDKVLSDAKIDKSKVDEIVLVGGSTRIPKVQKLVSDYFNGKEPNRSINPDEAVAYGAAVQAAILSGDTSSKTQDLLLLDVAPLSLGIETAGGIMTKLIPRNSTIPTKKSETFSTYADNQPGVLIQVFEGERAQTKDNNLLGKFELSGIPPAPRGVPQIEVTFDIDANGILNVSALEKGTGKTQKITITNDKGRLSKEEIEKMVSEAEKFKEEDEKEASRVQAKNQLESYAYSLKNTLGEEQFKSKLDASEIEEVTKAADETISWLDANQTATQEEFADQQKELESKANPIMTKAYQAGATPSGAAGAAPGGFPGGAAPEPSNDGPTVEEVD
Substance,Drug uptake [5],Drug uptake [9] [µg],Activity (Candida albicans [10]),Activity [11],Activity (Candida albicans [12]) [%],Activity [13],Activity (Candida albicans [14]) [%],Activity (Candida albicans [15]),Activity (Candida albicans [16]),Activity (Candida albicans [17]),Activity (Candida albicans [18]),Activity (Candida albicans [19]) [%],Activity (Candida albicans [20]),Activity (Candida albicans [21]),also measured
H-AKRHHGYKRKFH-OH [listing 1 of 2 here],Active,0.1,–,–,–,–,–,–,–,–,–,–,–,–,Drug uptake [1]: < 0.2 µg; Drug uptake [2]: 0.2 µg; Drug uptake [3]: Active; Drug uptake (Candida albicans [4]): Active; Drug uptake [6]: 0.26 µg; Drug uptake [7]: Active; Drug uptake (Candida albicans [8]): Active
H-AKRHHGYKRKFH-OH [listing 2 of 2 here],–,–,Active,Active,90,Active,90,inactive,Active,Active,inactive,76,inactive,inactive,–
H-AQRHHGYKRQFH-OH [listing 1 of 2 here],0.2 µg,0.15,–,–,–,–,–,–,–,–,–,–,–,–,–
H-AQRHHGYKRQFH-OH [listing 2 of 2 here],–,–,inactive,inactive,< 10,inactive,< 10,inactive,inactive,Active,inactive,< 10,inactive,inactive,Activity (Candida albicans [22]): inactive; Activity (Candida albicans [23]): inactive; Activity (Candida albicans [24]): Active
